Assay results published in ChEMBL document CHEMBL1131142 (J Med Chem, 1998).
Activity calls are given as the source filed them. The calls are words filed in the database; no cut-off is given here.

What was measured:
Rattus norvegicus [1] = assay: Tested in vivo for inhibition of sorbital accumulation in the sciatic nerve of streptozotocin- induced diabetic rat; % Inhibition at 30 mg/kg; type: functional
[2] = target: Aldo-keto reductase family 1 member B1 (Sus scrofa, UniProt P80276); assay: In vitro inhibitory activity against aldose reductase in porcine lens.
Procedure, shortened: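 Partially purified porcine lens AR: lens homogenate in 250 mM phosphate pH 7.4 with 2 mM mercaptoethanol, 20000g supernatant, 40-60% ammonium sulfate cut. Assay mix: 100 mM phosphate pH 6.5, 0.2 mM NADPH, 1.5 mM DL-glyceraldehyde, 0.4 M Li2SO4, 7.0 mU/mL enzyme; 37 °C; A340 decrease over 1 min. IC50 read graphically from log concentration-inhibition curve.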

Rattus norvegicus [3] = assay: Tested in vivo for inhibition of sorbital accumulation in the sciatic nerve of streptozotocin- induced diabetic rat; % Inhibition at 100 mg/kg; type: functional
Rattus norvegicus [4] = assay: Compound tested in vivo for inhibition of sorbital accumulation in the sciatic nerve of streptozotocin- induced diabetic rat; No significant inhibition at 30 mg/kg; type: functional, organism-based; design: dose 30 mg/kg
Rattus norvegicus [5] = organism: Rattus norvegicus; assay: Dose required for inhibition of sorbital accumulation in the sciatic nerve of streptozotocin- induced diabetic rat.; type: functional
Procedure, shortened: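 Oral dosing of streptozotocin-diabetic rats once daily for 5 days; sciatic nerve taken 4 h after final dose. Nerve sorbitol assayed fluorometrically via sorbitol dehydrogenase-generated NADH (ex 365/em 430 nm).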

Rattus norvegicus [6] = assay: Compound tested in vivo for inhibition of sorbital accumulation in the sciatic nerve of streptozotocin- induced diabetic rat; % Inhibition at 1 mg/Kg; type: functional
Rattus norvegicus [7] = assay: Compound tested in vivo for inhibition of sorbital accumulation in the sciatic nerve of streptozotocin- induced diabetic rat at 100 mg/kg; type: functional
Rattus norvegicus [8] = assay: Tested in vivo for inhibition of sorbital accumulation in the sciatic nerve of streptozotocin- induced diabetic rat;NS=No significant inhibition at 100 mg/kg; type: functional, organism-based; design: dose 100 mg/kg
Rattus norvegicus [9] = assay: Compound tested in vivo for inhibition of sorbital accumulation in the sciatic nerve of streptozotocin- induced diabetic rat; No significant inhibition at 100 mg/kg; type: functional, organism-based; design: dose 100 mg/kg
Rattus norvegicus [10] = assay: Compound tested in vivo for inhibition of sorbital accumulation in the sciatic nerve of streptozotocin- induced diabetic rat; No significant inhibition at 1 mg/kg; type: functional, organism-based; design: dose 1 mg/kg
Rattus norvegicus [11] = assay: Compound tested for inhibition of sorbital accumulation in the sciatic nerve of streptozotocin- induced diabetic rat; % Inhibition at 1 mg/kg; type: functional

Compound | inhibition in vivo at 30 mg/kg (Rattus norvegicus [1]) [%] | IC50 [2] [nM] | further results
COc1ccc(CN2C(=O)c3cccn3C3(CC(=O)NC3=O)C2=O)cc1 (configuration not stated) | 46.7 |  | 
CN1C(=O)c2cccn2C2(CC(=O)NC2=O)C1=O (configuration not stated) | 51.2 | 280 | 
CN1C(=O)c2cccn2C(CC(=O)O)C1=O (configuration not stated) |  | > 10000 | inhibition in vivo at 100 mg/kg (Rattus norvegicus [3]): 12.8%
COc1ccc(CN2C(=O)c3cccn3C3(CC(=O)NC3=O)C2=O)c(OC)c1 (configuration not stated) |  | 350 | inhibition (Rattus norvegicus [4]): inactive
O=C1C[C@]2(C(=O)N1)C(=O)N(Cc1ccc(Br)cc1F)C(=O)c1cccn12 |  | 190 | ED50 (Rattus norvegicus [5]): > 100 mg/kg/day
O=C1CC2(C(=O)N1)C(=O)N(Cc1ccc(Br)cc1F)C(=O)c1cc(Cl)cn12 (configuration not stated) |  |  | inhibition in vivo at 1 mg/kg (Rattus norvegicus [6]): 23%
O=C(O)CCC1C(=O)N(Cc2ccc(Cl)c(Cl)c2)C(=O)c2cccn21 (configuration not stated) |  | 132 | inhibition in vivo at 100 mg/kg (Rattus norvegicus [7]): 17.2%
O=C1CC2(C(=O)N1)C(=O)NC(=O)c1cccn12 (configuration not stated) | 33.2 | 630 | 
Nc1ccc(CN2C(=O)c3cccn3C3(CC(=O)NC3=O)C2=O)cc1 (configuration not stated) | 33.4 | 140 | 
O=C1CC2(C(=O)N1)C(=O)N(Cc1ccc(Br)cc1)C(=O)c1cccn12 (configuration not stated) | 108 |  | ED50 (Rattus norvegicus [5]): 0.48 mg/kg/day
O=C1CC2(C(=O)N1)C(=O)N(Cc1ccccc1F)C(=O)c1cccn12 (configuration not stated) | 98 |  | ED50 (Rattus norvegicus [5]): 1.3 mg/kg/day
CN1C(=O)c2cccn2C(CCC(=O)O)C1=O (configuration not stated) |  | > 10000 | inhibition (Rattus norvegicus [8]): inactive
O=C(O)CC1C(=O)N(Cc2ccc(Br)cc2F)C(=O)c2cccn21 (configuration not stated) |  | 165 | inhibition (Rattus norvegicus [8]): inactive
O=C(O)CCC1C(=O)NC(=O)c2cccn21 (configuration not stated) |  | > 10000 | inhibition (Rattus norvegicus [8]): inactive
CC(C)N1C(=O)c2cccn2C(CC(=O)O)C1=O (configuration not stated) |  | > 10000 | inhibition in vivo at 100 mg/kg (Rattus norvegicus [3]): 12.9%
O=C1CC2(C(=O)N1)C(=O)N(Cc1ccccc1Br)C(=O)c1cccn12 (configuration not stated) | 82.6 |  | 
O=C1CC2(C(=O)N1)C(=O)N(Cc1ccc(Br)cc1F)C(=O)c1cc(Br)cn12 (configuration not stated) |  |  | inhibition in vivo at 1 mg/kg (Rattus norvegicus [6]): 28.8%
O=C(O)CCC1C(=O)N(Cc2ccc(Br)cc2F)C(=O)c2cccn21 (configuration not stated) |  | 803 | inhibition (Rattus norvegicus [8]): inactive
O=C1CC2(C(=O)N1)C(=O)N(Cc1ccc(F)cc1)C(=O)c1cccn12 (configuration not stated) | 58.8 |  | 
O=C1C[C@@]2(C(=O)N1)C(=O)N(Cc1ccc(Br)cc1F)C(=O)c1cccn12 |  | 15 | ED50 (Rattus norvegicus [5]): 0.18 mg/kg/day
Cc1ccc(CN2C(=O)c3cccn3C3(CC(=O)NC3=O)C2=O)cc1 (configuration not stated) | 65.8 |  | 
O=C1CC2(C(=O)N1)C(=O)N(c1ccccc1)C(=O)c1cccn12 (configuration not stated) | 27.2 | 200 | 
COC(=O)CN(C)C(=O)c1ccc[nH]1 |  | > 10000 | inhibition in vivo at 100 mg/kg (Rattus norvegicus [3]): 38%
O=C(O)CC1C(=O)N(Cc2ccc(Cl)c(Cl)c2)C(=O)c2cccn21 (configuration not stated) |  | 131 | inhibition (Rattus norvegicus [9]): inactive

Compound | inhibition in vivo at 30 mg/kg (Rattus norvegicus [1]) [%] | IC50 [2] [nM] | further results
O=C(O)Cc1nn(Cc2ccc(Br)cc2F)c(=O)c2ccccc12 [PONALRESTAT] |  | 21 | ED50 (Rattus norvegicus [5]): 11 mg/kg/day
O=C1CC2(C(=O)N1)C(=O)N(Cc1ccc(Br)cc1F)C(=O)c1ccc(Cl)n12 (configuration not stated) |  |  | inhibition in vivo at 1 mg/kg (Rattus norvegicus [6]): 20.2%
O=C1CC2(C(=O)N1)C(=O)N(Cc1ccc(Cl)cc1)C(=O)c1cccn12 (configuration not stated) | 105 | 38 | ED50 (Rattus norvegicus [5]): 1.5 mg/kg/day
O=C1CC2(C(=O)N1)C(=O)N(Cc1ccc(Br)cc1F)C(=O)c1ccc(Br)n12 (configuration not stated) |  |  | inhibition (Rattus norvegicus [10]): inactive
CN(CC(=O)O)C(=O)c1ccc[nH]1 |  | 5000 | inhibition in vivo at 100 mg/kg (Rattus norvegicus [3]): 23.7%
O=C1CC2(C(=O)N1)C(=O)N(Cc1ccc(C(F)(F)F)cc1)C(=O)c1cccn12 (configuration not stated) | 88.4 |  | 
O=C1CC2(C(=O)N1)C(=O)N(Cc1ccccc1Cl)C(=O)c1cccn12 (configuration not stated) | 97 | 37 | ED50 (Rattus norvegicus [5]): 5.8 mg/kg/day
O=C1CC2(C(=O)N1)C(=O)N(Cc1ccc(Cl)cc1F)C(=O)c1cccn12 (configuration not stated) | 110 |  | ED50 (Rattus norvegicus [5]): 0.74 mg/kg/day
O=C1CC2(C(=O)N1)C(=O)N(Cc1ccc(Br)cc1F)C(=O)c1cc(Br)c(Br)n12 (configuration not stated) |  | 52 | inhibition (Rattus norvegicus [10]): inactive
O=C1CC2(C(=O)N1)C(=O)N(Cc1ccc([N+](=O)[O-])cc1)C(=O)c1cccn12 (configuration not stated) | 102 |  | ED50 (Rattus norvegicus [5]): 10.8 mg/kg/day
O=C1CC2(C(=O)N1)C(=O)N(Cc1cccc(Cl)c1)C(=O)c1cccn12 (configuration not stated) | 99.4 | 35 | ED50 (Rattus norvegicus [5]): 3.8 mg/kg/day
O=C1CC2(C(=O)N1)C(=O)N(Cc1ccc(Cl)c(Cl)c1)C(=O)c1cccn12 (configuration not stated) | 112 |  | ED50 (Rattus norvegicus [5]): 0.6 mg/kg/day
O=C1CC2(C(=O)N1)C(=O)N(Cc1cccc(Br)c1)C(=O)c1cccn12 (configuration not stated) | 102 |  | 
O=C1CC2(C(=O)N1)C(=O)N(Cc1ccc(F)cc1F)C(=O)c1cccn12 (configuration not stated) | 98 |  | ED50 (Rattus norvegicus [5]): 5.4 mg/kg/day
O=C1CC2(C(=O)N1)C(=O)N(CCc1ccccc1)C(=O)c1cccn12 (configuration not stated) | 15.3 | 270 | 
O=C1CC2(C(=O)N1)C(=O)N(Cc1ccccc1)C(=O)c1cccn12 (configuration not stated) | 69.1 |  | 
COc1ccc2c(C(=S)N(C)CC(=O)O)cccc2c1C(F)(F)F [TOLRESTAT] |  | 15 | ED50 (Rattus norvegicus [5]): 26.7 mg/kg/day
CC(=O)c1cc2n(c1)C1(CC(=O)NC1=O)C(=O)N(Cc1ccc(Br)cc1F)C2=O (configuration not stated) |  | 210 | inhibition in vivo at 1 mg/kg (Rattus norvegicus [6]): 26.6%
COc1ccc(CN2C(=O)c3cccn3C3(CC(=O)NC3=O)C2=O)cc1OC (configuration not stated) |  |  | inhibition (Rattus norvegicus [4]): inactive
O=C1CC2(C(=O)N1)C(=O)N(Cc1ccc(Br)cc1F)C(=O)c1cccn12 (configuration not stated) | 115 | 45 | inhibition in vivo at 1 mg/kg (Rattus norvegicus [11]): 105%; ED50 (Rattus norvegicus [5]): 0.3 mg/kg/day
CN1CC(=O)n2cccc2C1=O |  | 7500 | inhibition in vivo at 100 mg/kg (Rattus norvegicus [3]): 55.7%
CC(C)N1C(=O)c2cccn2C(CCC(=O)O)C1=O (configuration not stated) |  | > 10000 | inhibition (Rattus norvegicus [8]): inactive
O=C(O)CC1C(=O)NC(=O)c2cccn21 (configuration not stated) |  | > 10000 | inhibition in vivo at 100 mg/kg (Rattus norvegicus [3]): 12.5%
